Cytotoxicity data for 95 compounds are collected here from ChEMBL document CHEMBL4513216, “Probing the Open Global Health Chemical Diversity Library for Multistage-Active Starting Points for Next-Generation Antimalarials” (ACS Infect Dis, 2020).

The nature of this data set: Toxicity liver stage against HepG2, at 10uM. The note with it: human, HepG2-A16-CD81EGFP cells; read-out: INHIBITION
Further details: test concentration 10 uM, cell line HepG2-A16-CD81EGFP. Type of data set: cell-based. The procedure, abridged:
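Uninfected HepG2-A16-CD81EGFP cells, 3 × 10^3 per well, 1536-well, plated on prespotted compound at 10 μM final, parasite-free screening media added to match infected plates; puromycin 10 μM positive, DMSO 0.5% negative; run in parallel with 48 h PbLuc assay at 37 °C, 5% CO2; viability by CellTiter-Glo luminescence, normalized to controls.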

For `CN(Cc1ccccc1)c1ncccc1CNC(=O)c1ccnn1C`, the cytotoxicity at 10 µM was -1.37%.
The value for `CCCOc1ccc(CCC(=O)Nc2nonc2C)cc1` was -7.24%; that for `CCC1CN(C(=O)c2ccccc2C(C)=O)CCN1C(C)C` (stereo not given) was 0.684%.
As to `c1ncn(CCNC2CCCN(Cc3noc(C4CC4)n3)C2)n1` (stereo not given), the cytotoxicity at 10 µM was -2.77%.
For the compound `O=C(Cc1cnn(-c2ccccc2)n1)NC(C1CC1)C1CC1`, the cytotoxicity at 10 µM is -9.66%.
The same measure for `C[C@]1(O)CCN(Cc2c[nH]cn2)C[C@@H]1Oc1cccc(F)c1`: -5.72%.
For `CCOC(CC)C(=O)NCCC(=O)N1CCN(c2ncccn2)CC1` (stereo not given), the cytotoxicity at 10 µM was -3.91%.
For `CC(=O)N1CCCCCC1C1CCN(Cc2nc(C3CC3)no2)CC1` (stereo not given), the cytotoxicity at 10 µM is -56.4%.
As for `CNC(=O)Cc1ccccc1NC(=O)N[C@H]1c2ccccc2C[C@H]1O`, the cytotoxicity at 10 µM is -36.1%.
Take `COC(C)(C)CC(C)NCc1cc(-c2ccco2)on1` (stereo not given): the cytotoxicity at 10 µM was determined as 1.81%.
Consider `CCC(CNC(=O)c1ccc(Br)o1)N1CCc2ccccc2C1` (stereo not given), for which the cytotoxicity at 10 µM is -20.5%.
Regarding `CNC(=O)[C@@H]1C[C@@H](N)CN1C1CCN(c2ccccc2F)CC1`, the cytotoxicity at 10 µM was -53.3%.
As for `CC(C)c1noc(CN2CCN(C(=O)c3ccncc3F)CC2)n1`, the cytotoxicity at 10 µM is -10.9%.
Regarding `CN1N=C(C(=O)N(Cc2ccco2)C2CCCC2)CCC1=O`, the cytotoxicity at 10 µM is -144%.
Consider `CCN1CCCN(C(=O)c2ccc(NC(=O)CC(C)C)c(C)c2)CC1`, for which the cytotoxicity at 10 µM was -8.04%.
Take `O=C(c1ccsc1)N1CCC2(CCN2Cc2ccc(F)cc2)C1` (stereo not given): the cytotoxicity at 10 µM was -144%.
Regarding `Cc1ccccc1-c1noc(C2CC(C(C)C)=NO2)n1` (stereo not given), the cytotoxicity at 10 µM was -14.6%.
For `COc1ccc(S(=O)(=O)N2CCC(O)(CN(C)C)C2)cc1` (stereo not given), the cytotoxicity at 10 µM is -3.36%.
Consider `Cn1nc(CN2CCCCC2)c2c1CN(C(=O)c1ccccc1)C2`, for which the cytotoxicity at 10 µM was determined as 4.83%.
With `Cn1cnc2c1CCN(Cc1csc(C3CCCC3)n1)C2`, the cytotoxicity at 10 µM was -12.3%.
Consider `CC(=O)N1CCN(c2cc(N(C)C)cnn2)CC1`, for which the cytotoxicity at 10 µM was 1.37%.
Take `CNc1cccc(C2CN(C(=O)c3c[nH]cn3)CCO2)n1` (stereo not given): the cytotoxicity at 10 µM came to 6%.
Turning to `CC(C)S(=O)(=O)CCN1CCc2c(ncn2C2CC2)C1`, the cytotoxicity at 10 µM is -13.9%.
With `Cc1nnc([C@@H]2CC[C@@H]3[C@@H](CCN3C3CCOCC3)O2)o1`, the cytotoxicity at 10 µM turned out to be 8.58%.
As to `CCOC(=O)[C@]12CCCN(Cc3ccsc3)C[C@H]1CN(CCOC)C2`, the cytotoxicity at 10 µM was -127%.
As to `O=C(c1ccccc1)N1CCC[C@]2(C[C@@H](OCc3ccccn3)CO2)C1`, the cytotoxicity at 10 µM was -67.5%.
The same measure for `COCCN1C(=O)CCC12CCCN(Cc1ccccc1F)C2` (stereo not given): 3.64%.
For `Cc1c(C(=O)N2CCCC(O)(CN(C)C)CC2)c2cc(O)ccc2n1C` (stereo not given), the cytotoxicity at 10 µM was -119%.
Turning to `CCNc1cc2c(nn1)CCN(C(=O)CC1CCCC1)C2`, the cytotoxicity at 10 µM was -3.87%.
The same measure for `COc1cccc(F)c1CN1CCC(c2nc(C)cc(C)n2)C1` (stereo not given): 6.83%; for `Cn1c(CN2CCN(CC3CC3)CC2)nnc1C1CCC1`: -26.7%; for `CN1CCN(Cc2cnc3n2CCN(Cc2cccs2)C3)CC1`: -3.24%.
Regarding `CC(C)(C)C(=O)N1C[C@@H]2COC[C@]2(c2nnc(C3CC3)o2)C1`, the cytotoxicity at 10 µM was -2.47%.
Regarding `CC(C(=O)N1CCCN(Cc2ccc(C#N)cc2)CC1)n1cccn1` (stereo not given), the cytotoxicity at 10 µM was -5.6%.
`COCc1ncn2c1CN(S(=O)(=O)c1cccs1)CCC2`: the cytotoxicity at 10 µM is 6.82%.
With `CSc1nc(N)c2c(n1)N=C1COC(=O)C1C2c1cccc(O)c1` (stereo not given), the cytotoxicity at 10 µM was 32.8%.
The value for `Cc1nnc(CN2CCCC2c2ccc(Cl)c(Cl)c2)o1` (stereo not given) was -1.7%; that for `O=C(CCc1ccc(Cl)s1)NCc1nnc2n1CCCCC2` was -6.1%; that for `CCC(C(=O)NCc1noc(Cc2cccs2)n1)n1cccn1` (stereo not given) was -1.91%.
In the case of `CN(Cc1ccccn1)C1CC2(CCN(Cc3ccccn3)CC2)C1`, the cytotoxicity at 10 µM was -87%.
Take `C=C(C)CN(CC)C(=O)c1cc(F)ccc1N1CCN(C)CC1`: the cytotoxicity at 10 µM was -1.18%.
In the case of `CNC(=O)c1nc2c(s1)CCN(C(=O)c1cccnc1)CC2`, the cytotoxicity at 10 µM was 6%.
Turning to `COCCC(=O)N(Cc1cccnc1)CC1CCN(C2CCCC2)CC1`, the cytotoxicity at 10 µM was -5%.
Take `CC(C)Nc1nc2c(c(NC3CC3)n1)CCN(C1CCOCC1)CC2`: the cytotoxicity at 10 µM is 12.3%.
On to `CN(Cc1nccn1C)S(=O)(=O)N1CCCC1c1ccco1` (stereo not given), for which the cytotoxicity at 10 µM came out at 3.21%.
The same measure for `O=S(=O)(CCCN1CCCC1Cn1cccn1)c1ccccc1` (stereo not given): -5.18%; for `CCc1nccn1C1CCCN(C(=O)CCCc2ccccn2)C1` (stereo not given): -18.7%; for `NC(=O)CN1CCCC(C(=O)N2CCC(O)(c3ccccc3)CC2)C1` (stereo not given): -7.55%.
Consider `CS(=O)(=O)N1CC[C@H]2O[C@H](C(=O)NCCc3ccncc3)CC[C@H]21`, for which the cytotoxicity at 10 µM came to 4.41%.
Regarding `Cc1noc(C)c1CN(C)Cn1c(=O)oc2ccccc21`, the cytotoxicity at 10 µM is -5.07%.
The value for `Cc1cc(C)nc(N2CCN(Cc3cc4n(n3)CCNC4)CC2)n1` was -8.46%; that for `O=C(NC1CC1)N1CC[C@H]2[C@H]1CCN2c1ncccn1` was 3.08%.
Regarding `N[C@@H]1c2ccccc2C2(CCN(c3ncccc3C(F)(F)F)CC2)[C@H]1O`, the cytotoxicity at 10 µM amounted to 0.106%.
Regarding `Cc1ccc2c(c1)C(NC1CCN(C)CC1)CCCO2` (stereo not given), the cytotoxicity at 10 µM is -8.2%.
Take `COc1ncccc1CNC(=O)c1cccnc1O`: the cytotoxicity at 10 µM was -4.02%.
The value for `O=C(C[C@@H]1COC[C@H]2CN(CC3CCOCC3)C[C@@H]12)N1CCCCO1` was 7.49%.
The value for `CN(C)CCCN(C)C1CCN(c2cccc(-c3cscn3)c2)CC1` was -5%; that for `CNC(=O)CC1COCCN1C(=O)C1(c2ccc(Cl)cc2)CCC1` (stereo not given) was 5.33%; that for `O=C(C1=CCCC1)N1CCC2(CC1)CC(Oc1cccnc1)CO2` (stereo not given) was -1.58%.
On to `CCn1cc(Cl)c(C(=O)NCCOC)n1`, for which the cytotoxicity at 10 µM amounted to 7.05%.
Consider `CCC(CC)c1nnc(NC(=O)NC(C)Cn2cccn2)s1` (stereo not given), for which the cytotoxicity at 10 µM turned out to be 3.91%.
As to `CC(C)N1Cc2cccc(NCC(=O)N(C)C)c2C1`, the cytotoxicity at 10 µM worked out at 6.05%.
`O=C(COCc1nc(-c2ccncc2)no1)N1CCCC1`: the cytotoxicity at 10 µM is -10.7%.
The value for `CCCN1CCN(C(=O)c2cc3ccccc3cn2)[C@H]2CS(=O)(=O)C[C@H]21` was 1.1%.
With `CCn1cc2c(n1)CN(Cc1ccc(C)o1)CC2COCC1CC1` (stereo not given), the cytotoxicity at 10 µM is -80.7%.
In the case of `CC1CN(C)CCN1C(=O)c1cccn1Cc1cccnc1` (stereo not given), the cytotoxicity at 10 µM was -13.5%.
The same measure for `O=C(NCCc1nccs1)C1CCCN(Cc2ccco2)C1` (stereo not given): 1.5%; for `CNS(=O)(=O)CC(=O)N1CCCc2cc(C(C)C)ccc21`: 11.8%; for `Cc1cccnc1NC(=O)CNC(=O)c1ccccc1Cl`: -3.36%.
As for `CNC(=O)C(CCSC)NC(=O)c1ccc2ccccc2n1` (stereo not given), the cytotoxicity at 10 µM is -1.35%.
As for `CC(=O)Nc1cc(CCC2CCN(C(=O)c3ccccn3)CC2)ccn1`, the cytotoxicity at 10 µM was -0.331%.
As to `CCNC(=O)[C@@H]1C[C@@H](NC(=O)c2ccc(C)s2)CN1Cc1ccccn1`, the cytotoxicity at 10 µM is -3.73%.
Consider `CCN1CC[C@@]2(C(=O)N(C)C)CCN(C(=O)Cc3ccccc3)CC[C@@H]12`, for which the cytotoxicity at 10 µM worked out at 4.65%.
On to `O=C(NCc1cccc(F)c1)N1CCC2(CC(=O)N(c3ccsc3)C2)C1` (stereo not given), for which the cytotoxicity at 10 µM is -10%.
With `CC(c1cccc(-c2ccc(C(=O)O)cc2Cl)c1)N(C)C` (stereo not given), the cytotoxicity at 10 µM was -2.25%.
For the compound `CN1CCN(c2ccc(NC(=O)c3cccs3)c(C(F)(F)F)c2)CC1`, the cytotoxicity at 10 µM came out at 3.94%.
As to `c1ccc(OCc2cscn2)c(CNC2CCc3ncnn3C2)c1` (stereo not given), the cytotoxicity at 10 µM was -9.42%.
Turning to `Cc1nc(COCc2nc3c(o2)CN(C(=O)c2ccoc2)C3)cs1`, the cytotoxicity at 10 µM is -1.95%.
As to `O=C(COCc1ccccc1)N1CCN(c2ccc(Cl)cn2)CC1`, the cytotoxicity at 10 µM is -5.98%.
For the compound `Cc1noc(C)c1CN1CCO[C@H]2CN(C(=O)N3CCCC3)C[C@H]21`, the cytotoxicity at 10 µM stood at 8.01%.
For `Cc1cc(C(=O)N2CCC(c3nccn3Cc3ccccn3)CC2)no1`, the cytotoxicity at 10 µM was -1.85%.
Take `COc1cc(OC)cc(C2(O)CCN(Cc3nc(C)c(C)o3)CC2)c1`: the cytotoxicity at 10 µM was -7.06%.
Regarding `Cc1nc(S(=O)(=O)CCn2cccn2)n(CC2CCCO2)c1C` (stereo not given), the cytotoxicity at 10 µM is -4.34%.
In the case of `COc1ccc2c(c1)OCC(C(=O)NCc1nc3c(s1)CCCC3)C2` (stereo not given), the cytotoxicity at 10 µM was -4.29%.
The same measure for `O=C(NCCn1ccc(-c2ccncc2)n1)c1ccncc1`: -19.1%; for `O=C(c1ccc(C2CCCO2)s1)N1Cc2ccccc2C1` (stereo not given): -13.4%.
For `COCc1ncc(CN2CCC3(CCC(=O)N(CC(C)O)C3)CC2)cn1` (stereo not given), the cytotoxicity at 10 µM was -123%.
On to `CSc1cc2c(cc1NC(=O)N(C)Cc1ccncc1)OCCO2`, for which the cytotoxicity at 10 µM amounted to 11.4%.
With `COc1cc(C)c(NC(=O)CCn2cccc2)cc1OC`, the cytotoxicity at 10 µM was found to be 1.61%.
In the case of `C[C@@]1(O)CCN(Cc2cc[nH]n2)C[C@H]1Oc1cccc(F)c1`, the cytotoxicity at 10 µM is -6.86%.
As to `COc1cc(C(=O)NS(=O)(=O)c2cccc(C#N)c2)cc(Cl)c1OC`, the cytotoxicity at 10 µM is -3.93%.
As for `Cc1ccccc1C(=O)NC[C@@H]1CCN(C(=O)C2(O)CCCC2)C[C@H]1O`, the cytotoxicity at 10 µM was -38.7%.
`O=C(CCc1cccnc1)N(Cc1ccsc1)CC1CCCO1` (stereo not given): the cytotoxicity at 10 µM was -11.5%.
For the compound `Cc1ccc(CN2CC(C(=O)NC(C)C)C3(CCOCC3)C2)s1` (stereo not given), the cytotoxicity at 10 µM came to 1.12%.
The same measure for `CC(c1ccc(Cl)cc1)N1CCN(CCNS(C)(=O)=O)CC1` (stereo not given): -15.3%.
